This excerpt belongs to a sample that is enriched for hits.
NOD2-RIPK2 inh = blocks binding of human NOD2 to RIPK2 | O43353 | CHO BLA complementation NOD2-RIPK2, CCF4 ratio | hit rate 0.38% among 360,000 | inhibition, % at 4.98 µM; in the data active means inhibition above about 21%;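 further: 0% = vehicle only and 100% = reference blocker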
Target sequence (O43353 whole entry, looked up): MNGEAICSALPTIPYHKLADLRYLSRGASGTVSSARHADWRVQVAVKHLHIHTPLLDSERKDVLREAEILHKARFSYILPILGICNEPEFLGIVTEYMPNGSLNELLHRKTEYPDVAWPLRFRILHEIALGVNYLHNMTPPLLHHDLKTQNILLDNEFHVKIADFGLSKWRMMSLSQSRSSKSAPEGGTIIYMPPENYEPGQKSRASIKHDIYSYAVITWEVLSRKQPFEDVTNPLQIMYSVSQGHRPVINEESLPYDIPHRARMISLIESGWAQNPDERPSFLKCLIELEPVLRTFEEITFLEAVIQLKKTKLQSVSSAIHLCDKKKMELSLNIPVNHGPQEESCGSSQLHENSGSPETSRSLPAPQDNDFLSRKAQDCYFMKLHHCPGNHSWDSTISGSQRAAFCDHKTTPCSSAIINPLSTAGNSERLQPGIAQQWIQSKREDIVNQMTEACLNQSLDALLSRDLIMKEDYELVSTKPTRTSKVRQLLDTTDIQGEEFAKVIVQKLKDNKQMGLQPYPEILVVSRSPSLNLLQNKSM
TLR4-MyD88 BLA = TLR4-MyD88 interaction inhibition in cells | O00206+Q99836 | HeLa CL3-4 TLR4/MyD88 BLA complementation, FRET ratio | inhibition, % at 8.4 µM | hit rate 0.18% among 200,000 | AID 861; in the data active means inhibition above about 25%;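 further: 0% = vehicle and 100% = reference inhibitor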
CHOP inhibitor = blocks CHOP induction under ER stress; CHO-K1 CHOP-promoter luciferase, tunicamycin-induced, 15-18 h; inhibition, % at 10 µM; hit rate 3.8% among 220,000; AID 2732;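 active means compounds that reduced the stress-induced luciferase reporter signal by more than about 70% of percent inhibition, limit read from the data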;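 further: 0% = tunicamycin plus vehicle and 100% = wells without tunicamycin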
TLR9-MyD88 block = inhibitors of human TLR9-MyD88 binding. hit rate 0.21% among 340,000. inhibition, % at 4.98 µM. CHO BLA complementation TLR9-MyD88, CCF4 FRET ratio;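 active means inhibition above the mean over all tested compounds plus 3 SD, cut at about 21% in these data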;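 further: 0% = DMSO only wells and 100% = clavulanate BLA inhibitor control wells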
CHOP UPR activ = activators of apoptotic arm of unfolded protein response (CHOP); hit rate 0.34% among 330,000; activation, % at 10 µM; CHO-CHOP luciferase reporter, UPR activation, luminescence; percent of tunicamycin response over DMSO baseline;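 active means at 10 µM dose, activation of 40% or more, normalized to positive control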;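 further: 100% = tunicamycin at 10 µg/mL and 0% = DMSO alone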
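Dosing – one dose, 10 µM in 0.5% DMSO · System – CHO-CHOP cells, stable luciferase reporter of PERK-eIF2a-CHOP signalling · Input – 500 cells/well · Control set – tunicamycin 10 µg/mL final as positive, DMSO-only wells as negative · Timing – 6 h compound treatment, 37 °C · Measure – % activation vs tunicamycin · Technique – luminescence read with Steady-Glo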
UPR XBP1 act = adaptive UPR (XBP1) activation. CHO-XBP1 luciferase reporter, IRE1-XBP1 UPR activation, luminescence; percent of tunicamycin response, DMSO as zero. activation, % at 20 µM. hit rate 0.33% among 330,000;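 active means versus positive control, 20 µM dose yields 30% or more activation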;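 further: 100% = tunicamycin at 10 µg/mL and 0% = DMSO only wells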
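assay system = CHO-XBP1 luciferase reporter cells | amount = 1000 cells/well | buffer or medium = F12 plus 10% FBS | compound dosing = single point, 20 µM final compound, 1% DMSO | incubation = 16-18 h cell attachment at 37 °C, then 6 h compound exposure | detection = Steady-Glo luminescence read | controls = tunicamycin 10 µg/mL and vehicle-only wells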
NOD2 RIPK2 conf = NOD2-RIPK2 interaction inhibition confirmed | shares compounds with NOD2-RIPK2 inh | hit rate 70% among 1,200 | inhibition, % at 4.98 µM | CHO cells, NOD2-RIPK2 BLA complementation, CCF4 FRET;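 active means mean inhibition across replicates above a set limit taken from the earlier primary screen, cut at about 21% in these data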;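 further: 0% = DMSO-only wells and the high end = clavulanate BLA-blocked wells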
NOD2 BLA counter = NOD2-RIPK2 counterscreen BLA reporter activity; CHO BLA reporter, CCF4 FRET ratio; hit rate 57% among 1,200; AID 624371; shares compounds with NOD2-RIPK2 inh; inhibition, % at 4.98 µM;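 active means mean inhibition above the low-control mean inhibition plus three low-control SD, cut at about 11% in these data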;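 further: 0% = DMSO only wells and 100% = clavulanate high control wells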
* hit, by the source's call; nt = no result given.

SMILES	NOD2-RIPK2 inh	TLR4-MyD88 BLA	CHOP inhibitor	TLR9-MyD88 block	CHOP UPR activ	UPR XBP1 act	NOD2 RIPK2 conf	NOD2 BLA counter
CC(C)CC(C(=O)OCC(=O)Nc1cccc(Cl)c1)N1C(=O)C2CC=CCC2C1=O (configuration not stated)	21.7*	6.8	47.5	0.2	-0.7	-2.0	-1.7	-3.0
COCCN(C(=O)COC(=O)CCC1CCCCC1)c1c(N)n(Cc2ccccc2)c(=O)[nH]c1=O	27.6*	nt	nt	4.3	nt	nt	2.5	-1.9
C=C1CC(Cn2cc(Br)c(=O)[nH]c2=O)(c2ccc(-c3ccccc3)cc2)OC1=O (configuration not stated)	79.3*	nt	nt	9.4	nt	nt	71.0*	8.5
Cc1ccsc1C(=O)OCC(=O)NCc1cccs1	-7.7	nt	nt	-4.8	nt	nt	nt	nt
CN(C)C(CNC(=O)c1ccc(NS(=O)(=O)c2cccc([N+](=O)[O-])c2)cc1)c1ccco1 (configuration not stated)	-9.8	nt	nt	13.5	0.0	1.3	nt	nt
O=C(NC1CCCCC1)C(c1ccccc1)n1c(=O)c(-c2cc3ccccc3[nH]2)nc2ccccc21 (configuration not stated)	43.5*	nt	nt	nt	nt	nt	40.0*	66.0*
Cc1ccc2ccccc2c1C(O)c1ncc(-c2ccccc2F)[nH]1 (configuration not stated)	-4.6	nt	nt	nt	nt	nt	nt	nt
CCOC(=O)C1(C)CCN1C(=O)c1ccc2ccccc2c1 (configuration not stated)	-0.9	nt	nt	nt	nt	nt	nt	nt
CCCCNC(=S)Nc1ccc(-c2nc3ccc(C)cc3s2)cc1	23.0*	-6.2	6.6	-9.1	7.4	-1.4	-0.7	-2.8
OCC1(Cc2ccccc2)CCN(Cc2cnc(-c3cccc4ccccc34)nc2)CC1	-0.6	-1.6	36.1	2.0	-0.6	0.3	nt	nt
COc1ccccc1Cc1c(-c2ccco2)nc2c(C)cc(Br)cn12	24.6*	nt	nt	nt	nt	nt	1.4	-5.3
O=c1[nH]c2cc3c(cc2cc1CN(Cc1nnnn1CC1CCCO1)C1CCCC1)OCO3 (configuration not stated)	39.0*	-2.6	3.5	18.1	1.1	-0.8	-4.5	0.8
CC(=O)N1CCN(c2ccc(NC(=O)c3ccc([N+](=O)[O-])o3)cc2Cl)CC1	28.2*	nt	nt	4.1	72.8*	-2.8	26.7*	6.4
Cc1cc(OCC(=O)Nc2cccc(S(=O)(=O)NC3=NCCCCC3)c2)ccc1Cl	40.5*	-1.5	33.8	-15.4	0.9	-1.5	-0.1	0.3
C[C@@H]1CN([C@H](C)CO)C(=O)CCCn2nncc2CO[C@H]1CN(C)S(=O)(=O)c1ccc(-n2cccn2)cc1	1.8	nt	nt	-6.6	nt	nt	nt	nt
CCOC(=O)Cc1csc(NC(=O)c2cc(C)c(C)s2)n1	-7.6	nt	nt	-6.1	3.9	0.4	nt	nt
C=C1C(=O)[C@]23C[C@H]1CCC2[C@]1(C)CCC[C@@](C)(C(=O)O)C1C[C@@H]3O (some centres not stated)	22.2*	nt	nt	nt	nt	nt	32.7*	2.1
Oc1ccc(/C=N\Nc2cc(N3CCOCC3)nc(N3CCOCC3)n2)c(O)c1	1.9	-2.1	-33.8	-14.8	3.8	1.8	nt	nt
CC1CCC(NC(=O)c2ccc(CNc3c(NC4CCCCC4)c(=O)c3=O)cc2)CC1 (configuration not stated)	0.3	-3.5	-1.8	8.5	-0.7	-2.2	nt	nt
Cc1cc(C)c2c(=O)n3c(nc2c1)C(Cc1ccccc1)NC(=O)c1cccnc1-3 (configuration not stated)	-7.7	nt	nt	1.4	nt	nt	nt	nt
CN1OC[C@@H]2CN(S(=O)(=O)c3ccccc3)[C@H](c3ccccc3Br)C[C@@H]21	32.7*	nt	nt	nt	nt	nt	-4.7	-4.6
O=C(CN1CCN(C(=O)CNC(=O)c2ccc(N3CCCC3=O)cc2)CC1)Nc1cccc(F)c1	-5.8	nt	nt	-7.2	nt	nt	nt	nt

Bioassay records from PubChem.
